Experimental data from ChEMBL document CHEMBL3877325, “Novel salicylanilides from 4,5-dihalogenated salicylic acids: Synthesis, antimicrobial activity and cytotoxicity” (Bioorg Med Chem, 2017).
Values after ≈ are worked out from the molar mass of the structure shown.

Assays:
Mycobacterium kansasii [1] = test: Antimycobacterial activity against Mycobacterium kansasii isolate 6509/96 after 21 days by micromethod; type: functional; settings: isolate 6509/96, 504 h
Method in brief: (§1)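 MIC in Šula's semisynthetic medium at 37 °C, read after 7, 14 and 21 days. Inoculum is strain dilution 10^-4; 235/80 is a collection strain and 6509/96 a clinical isolate. Compounds are added as DMSO solutions at 500, 250, 125, 62.5, 32, 16, 8, 4, 2, 1 and 0.5 µM. INH (in sterile water) and PAS are the reference drugs.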

Mycobacterium kansasii [2] = test: Antimycobacterial activity against Mycobacterium kansasii isolate 6509/96 after 7 days by micromethod; type: functional; settings: isolate 6509/96, 168 h; method in brief: as §1
Mycobacterium avium [3] = test: Antimycobacterial activity against Mycobacterium avium My 330/80 after 21 days by micromethod; type: functional; settings: My 330/80, 504 h
Method in brief: (§2)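 M. avium My 330/80 (collection strain) inoculated at 10^-5 dilution into Šula's semisynthetic medium. Compounds added from DMSO solutions at 500, 250, 125, 62.5, 32, 16, 8, 4, 2, 1 and 0.5 µM. MIC determined by micromethod at 37 °C, read after 14 and 21 days.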

[4] = test system: Mycobacterium tuberculosis; test: Antimycobacterial activity against Mycobacterium tuberculosis H37Rv My 331/88 after 14 days by micromethod; type: functional; settings: H37Rv My 331/88, 336 h
Method in brief: (§3)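 MIC micromethod in Šula's semisynthetic medium at 37 °C, read after 14 and 21 days. Compounds added as DMSO solutions at 500 down to 0.5 µM (twofold-type series: 500, 250, 125, 62.5, 32, 16, 8, 4, 2, 1, 0.5 µM). Isoniazid standard given in sterile water.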

[5] = test system: Mycobacterium tuberculosis; test: Antimycobacterial activity against Mycobacterium tuberculosis H37Rv My 331/88 after 21 days by micromethod; type: functional; settings: H37Rv My 331/88, 504 h; method in brief: as §3
Mycobacterium avium [6] = test: Antimycobacterial activity against Mycobacterium avium My 330/80 after 14 days by micromethod; type: functional; settings: My 330/80, 336 h; method in brief: as §2
Mycobacterium kansasii [7] = test: Antimycobacterial activity against Mycobacterium kansasii isolate 6509/96 after 14 days by micromethod; type: functional; settings: isolate 6509/96, 336 h; method in brief: as §1
Mycobacterium kansasii [8] = test: Antimycobacterial activity against Mycobacterium kansasii isolate 235/80 after 21 days by micromethod; type: functional; settings: isolate 235/80, 504 h; method in brief: as §1
Mycobacterium kansasii [9] = test: Antimycobacterial activity against Mycobacterium kansasii isolate 235/80 after 7 days by micromethod; type: functional; settings: isolate 235/80, 168 h; method in brief: as §1
Mycobacterium kansasii [10] = test: Antimycobacterial activity against Mycobacterium kansasii isolate 235/80 after 14 days by micromethod; type: functional; settings: isolate 235/80, 336 h; method in brief: as §1
[11] = Cytotoxicity against human HepG2 cells assessed as reduction in cell viability after 24 hrs by MTS assay; type: toxicity, cell-based
Method in brief: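 HepG2 cells (passages 33-37) are grown in MEM with 10% FBS, L-glutamine and non-essential amino acids. They are seeded at 1 × 10^4 cells/well and treated next day with 0.1-100 µM in triplicate for 24 h at 37 °C, 5% CO2. MTS reagent is added for 2 h and A490 read.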

[12] = Selectivity index, ratio of IC50 for human HepG2 cells to MIC for Mycobacterium tuberculosis H37Rv after 21 days; type: toxicity, cell-based; settings: HepG2 cells versus Mycobacterium tuberculosis H37Rv, read-out: Selectivity Index
Method in brief: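 HepG2 cells (passages 33-37) seeded at 1 × 10^4 per well and treated next day with 0.1–100 µM in triplicate. After 24 h at 37 °C, 5% CO2, MTS reagent added for 2 h and absorbance read at 490 nm. IC50 taken from viability relative to untreated control, then divided by the 21-day H37Rv MIC.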

Row | SMILES | MIC (Mycobacterium kansasii [1]) [µM] | MIC (Mycobacterium kansasii [2]) [µM] | MIC (Mycobacterium avium [3]) [µM] | MIC [4] [µM] | MIC [5] [µM] | MIC (Mycobacterium avium [6]) [µM] | MIC (Mycobacterium kansasii [7]) [µM] | MIC (Mycobacterium kansasii [8]) [µM] | MIC (Mycobacterium kansasii [9]) [µM] | MIC (Mycobacterium kansasii [10]) [µM] | IC50 at 24 h [11] [µM] | selectivity ratio at 504 h [12]
1 | O=C(Nc1ccc(Br)cc1)c1cc(Cl)c(Cl)cc1O | 8 (≈ 2.89 µg/mL) | 8 (≈ 2.89 µg/mL) | 32 (≈ 11.6 µg/mL) | 2 (≈ 0.722 µg/mL) | 4 (≈ 1.44 µg/mL) | 32 (≈ 11.6 µg/mL) | 8 (≈ 2.89 µg/mL) | 8 (≈ 2.89 µg/mL) | 8 (≈ 2.89 µg/mL) | 8 (≈ 2.89 µg/mL) | 21.4 | 5.35
2 | O=C(Nc1cc(C(F)(F)F)cc(C(F)(F)F)c1)c1cc(Br)c(Cl)cc1O | 8 (≈ 3.7 µg/mL) | 8 (≈ 3.7 µg/mL) | 32 (≈ 14.8 µg/mL) | 2 (≈ 0.925 µg/mL) | 4 (≈ 1.85 µg/mL) | 16 (≈ 7.4 µg/mL) | 8 (≈ 3.7 µg/mL) | 8 (≈ 3.7 µg/mL) | 8 (≈ 3.7 µg/mL) | 8 (≈ 3.7 µg/mL) | 5.07 | 1.27
3 | O=C(Nc1ccc(Cl)c(Cl)c1)c1cc(Br)c(Cl)cc1O | 8 (≈ 3.16 µg/mL) | 8 (≈ 3.16 µg/mL) | 125 (≈ 49.4 µg/mL) | 2 (≈ 0.791 µg/mL) | 4 (≈ 1.58 µg/mL) | 125 (≈ 49.4 µg/mL) | 8 (≈ 3.16 µg/mL) | 8 (≈ 3.16 µg/mL) | 8 (≈ 3.16 µg/mL) | 8 (≈ 3.16 µg/mL) | 7.65 | 1.91
4 | O=C(Nc1ccc(C(F)(F)F)cc1)c1cc(Br)c(Cl)cc1O | 4 (≈ 1.58 µg/mL) | 4 (≈ 1.58 µg/mL) | 62.5 (≈ 24.7 µg/mL) | 1 (≈ 0.395 µg/mL) | 2 (≈ 0.789 µg/mL) | 32 (≈ 12.6 µg/mL) | 4 (≈ 1.58 µg/mL) | 4 (≈ 1.58 µg/mL) | 4 (≈ 1.58 µg/mL) | 4 (≈ 1.58 µg/mL) | 11 | 5.52
5 | O=C(Nc1ccc(Br)cc1)c1cc(Br)c(Cl)cc1O | 8 (≈ 3.24 µg/mL) | 8 (≈ 3.24 µg/mL) | 32 (≈ 13 µg/mL) | 2 (≈ 0.811 µg/mL) | 4 (≈ 1.62 µg/mL) | 32 (≈ 13 µg/mL) | 8 (≈ 3.24 µg/mL) | 8 (≈ 3.24 µg/mL) | 4 (≈ 1.62 µg/mL) | 8 (≈ 3.24 µg/mL) | 10.8 | 2.71
6 | O=C(Nc1ccc(Cl)c(Cl)c1)c1cc(Cl)c(Cl)cc1O | 8 (≈ 2.81 µg/mL) | 8 (≈ 2.81 µg/mL) | 62.5 (≈ 21.9 µg/mL) | 2 (≈ 0.702 µg/mL) | 2 (≈ 0.702 µg/mL) | 62.5 (≈ 21.9 µg/mL) | 8 (≈ 2.81 µg/mL) | 8 (≈ 2.81 µg/mL) | 4 (≈ 1.4 µg/mL) | 8 (≈ 2.81 µg/mL) | 12.4 | 6.21
7 | O=C(Nc1ccc(C(F)(F)F)cc1)c1cc(Cl)c(Cl)cc1O | 8 (≈ 2.8 µg/mL) | 4 (≈ 1.4 µg/mL) | 62.5 (≈ 21.9 µg/mL) | 2 (≈ 0.7 µg/mL) | 2 (≈ 0.7 µg/mL) | 62.5 (≈ 21.9 µg/mL) | 8 (≈ 2.8 µg/mL) | 8 (≈ 2.8 µg/mL) | 4 (≈ 1.4 µg/mL) | 8 (≈ 2.8 µg/mL) | 9.87 | 4.94
8 | O=C(Nc1cc(C(F)(F)F)cc(C(F)(F)F)c1)c1cc(Cl)c(Cl)cc1O | 16 (≈ 6.69 µg/mL) | 8 (≈ 3.34 µg/mL) | 32 (≈ 13.4 µg/mL) | 2 (≈ 0.836 µg/mL) | 2 (≈ 0.836 µg/mL) | 32 (≈ 13.4 µg/mL) | 16 (≈ 6.69 µg/mL) | 16 (≈ 6.69 µg/mL) | 8 (≈ 3.34 µg/mL) | 8 (≈ 3.34 µg/mL) | 4.86 | 2.43
9 | O=C(Nc1ccc(Br)cc1)c1cc(Br)ccc1O [DIBROMSALAN] | 8 (≈ 2.97 µg/mL) | 8 (≈ 2.97 µg/mL) | 16 (≈ 5.94 µg/mL) | 4 (≈ 1.48 µg/mL) | 4 (≈ 1.48 µg/mL) | 16 (≈ 5.94 µg/mL) | 8 (≈ 2.97 µg/mL) | 8 (≈ 2.97 µg/mL) | 4 (≈ 1.48 µg/mL) | 8 (≈ 2.97 µg/mL) | 23.6 | 5.9
10 | O=C(Nc1cc(C(F)(F)F)cc(C(F)(F)F)c1)c1cc(Cl)ccc1O [IMD-0354] | 16 (≈ 6.14 µg/mL) | 8 (≈ 3.07 µg/mL) | 32 (≈ 12.3 µg/mL) | 4 (≈ 1.53 µg/mL) | 8 (≈ 3.07 µg/mL) | 32 (≈ 12.3 µg/mL) | 16 (≈ 6.14 µg/mL) | 16 (≈ 6.14 µg/mL) | 8 (≈ 3.07 µg/mL) | 16 (≈ 6.14 µg/mL) | 10.2 | 1.27
